Measurements: paper PMC12486192 (Clinical Pharmacology in Drug Development, 2025)
Like-named read-outs stand apart in the source and are kept apart here.

Assays:
[1] = assay type: in vivo, human; conditions: Part 1: single oral 400 mg [14C]-imlunestrant solution
Summary of the method: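 Healthy women received a single oral 400 mg radiolabelled test compound solution (100 µCi). Urine was collected −12–0, 0–6, 6–12 and 12–24 h, then in 24-h intervals. Feces were pooled 0–24 h, then in 24-h intervals. Collection continued until ≥90% of dose was recovered and ≤1%/day for 2 consecutive days, or Day 22. Vomitus was collected within 4 h. Radioactivity was counted by LSC and reported as % and cumulative % of dose.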

[2] = assay type: in vivo; conditions: female, human, plasma, po, 400 mg
[3] = Metabolite profiling and identification in plasma and feces; assay type: in vivo, human; conditions: Part 1: oral 400 mg [14C]-imlunestrant solution
Summary of the method: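 Part 1 plasma was sampled predose and 0.5–264 h after the oral radiolabelled dose. It was extracted twice with acetonitrile (3 volumes), dried, and reconstituted in 10 mM ammonium formate pH 9.0:methanol (80:20). Separation was on a C18 column with 10 mM ammonium formate pH 9.0 / methanol, gradient 20% to 90% B. Fecal metabolites were identified if ≥1% of dose across time points.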

[4] = assay type: in vivo, human
Safety and tolerability = assay type: in vivo, human
Summary of the method: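 AEs and SAEs were monitored to Day 59 (Part 1) or Day 46 (Part 2), with a follow-up call ~7 days after discharge. Part 2 gave two 200-mg oral tablets, then 4 h later a 45 µg (~1 µCi) radiolabelled IV infusion over 15 min. TEAEs were summarised by treatment, MedDRA v24.0 system organ class and preferred term. Severity (mild/moderate/severe) was graded by the investigator.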

[5] = biological target: cytochrome P450 (CYP) 3A4 (Homo sapiens, UniProt P08684); assay: In vitro enzyme substrate studies, CYP3A4; assay type: in vitro ADME
[6] = system: uridine 5′ diphospho‐glucuronosyltransferases (UGTs; including UGT1A1, UGT1A8, UGT1A3, UGT1A9, and UGT1A10); assay: In vitro enzyme substrate studies, UGTs; assay type: in vitro ADME
[7] = Estimated first-pass metabolism in gut and liver; assay type: in vivo, human
[8] = Biliary excretion in bile-cannulated rats; assay type: in vivo; conditions: data not shown
[9] = oral 200‐1200 mg once daily, patients, EMBER; cited from earlier work
P‐glycoprotein = conditions: in vitro; cited from earlier work
[10] = similar to Biopharmaceutics Classification System Class 2 compounds; cited from earlier work
[11] = cited from earlier work
[12] = Part 2: 45 µg [14C]-imlunestrant (1 µCi) IV infusion
[13] = female, human, plasma, intravenous, 45 µg
[14] = female, human, plasma, iv, 45 µg
[15] = female, human, plasma, po, 400 mg
[16] = Part 1: 400 mg [14C]-imlunestrant oral (N=8)

Chain of cytochrome P450 (CYP) 3A4 (P08684 whole entry): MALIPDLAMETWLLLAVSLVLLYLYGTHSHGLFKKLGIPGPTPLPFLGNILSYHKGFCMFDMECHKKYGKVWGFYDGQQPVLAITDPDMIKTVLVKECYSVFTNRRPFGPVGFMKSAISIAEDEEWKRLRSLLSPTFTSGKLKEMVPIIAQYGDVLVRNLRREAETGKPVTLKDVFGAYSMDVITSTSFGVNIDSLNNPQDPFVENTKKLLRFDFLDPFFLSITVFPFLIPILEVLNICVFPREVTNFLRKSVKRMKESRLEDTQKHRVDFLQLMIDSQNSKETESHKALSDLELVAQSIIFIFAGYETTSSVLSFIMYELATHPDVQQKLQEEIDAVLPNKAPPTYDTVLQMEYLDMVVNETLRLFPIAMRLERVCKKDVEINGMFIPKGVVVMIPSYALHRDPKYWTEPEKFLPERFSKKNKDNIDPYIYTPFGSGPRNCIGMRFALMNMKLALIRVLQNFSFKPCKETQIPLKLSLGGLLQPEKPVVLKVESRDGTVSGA

## Oc1ccc2c3c(cnc2c1)-c1ccc(C(F)(F)F)cc1O[C@@H]3c1ccc(OCCN2CC(CF)C2)cc1 [Imlunestrant]
[1]
  Radioactivity recovered in the feces in the first 192 hours: Over 90%
[1]; mean of 5 participants
  Total radioactivity excreted via the feces: 97.3%
[2]
  Cmax: 117 ng/mL
  half-life: 33.7 h
[3]
  Detectable in plasma up to: up to 264 hours
[4]; [12]
  Time to Cmax of [14C]‐imlunestrant after start of intravenous infusion: ≤ 15 min
  Time to Cmax of total radioactivity after start of intravenous infusion: ≤ 15 min
[4]; [13]
  AUC: 1.92 ng·h/mL
  Cmax: 0.585 ng/mL
  Tmax: 0.25 h
  half-life: 32.5 h
[4]; [14]
  Vd: 1020 L
  clearance: 397 mL/min
[4]; [15]
  Cmax: 38.7 ng/mL
  Tmax: 4.37 h
  half-life: 32.1 h
Safety and tolerability; [16]
  All TEAEs: % of participants with TEAEs: 100%
  All TEAEs: number of participants with TEAEs: 8
Safety and tolerability; Part 2: 400 mg imlunestrant oral tablets + 45 µg [14C]-imlunestrant IV (N=8)
  All TEAEs: number of TEAEs: 5
Safety and tolerability; single 400 mg oral solution or tablet/intravenous dose, fasted, healthy women
  Tolerability: well tolerated
[5]
  Substrate of CYP3A4: substrate
[6]
  Substrate of UGTs: substrate
[7]
  Fraction passing through the portal vein extracted by first‐pass metabolism in the liver: Approximately 30%
[8]
  Fraction of oral dose appearing as a glucuronide metabolite in bile: substantial fraction
[9]
  Dose dependence of Cmax and AUC0‐∞: dose‐proportional increase
  Geometric mean t1/2: 25 to 30 h
  Median tmax: approximately 4 hours
P‐glycoprotein
  Substrate of the efflux transporter P‐glycoprotein: in vitro substrate
[10]
  Permeability: moderate to high

## C[C@]12CC[C@@H]3c4ccc(O)cc4C[C@@H](CCCCCCCCC[S+]([O-])CCCC(F)(F)C(F)(F)F)[C@H]3[C@@H]1CC[C@@H]2O (stereo partly drawn) [fulvestrant]
[11]
  Solubility: poorly soluble
